In ChEMBL document CHEMBL4325822, “Discovery of a tetrazolyl β-carboline with in vitro and in vivo osteoprotective activity under estrogen-deficient conditions” (Medchemcomm, 2018):
Blank lines part the entries; values can stand above or below the compound they belong to. Calls of active or inactive are those of the source. The calls are words filed in the database; no cut-off is given here.

Key:
Calvarial osteoblast [1] = assay: Increase in Runx2 protein expression in Sprague-Dawley rat calvarial osteoblasts at 100 pM after 48 hrs by Western blot analysis; assay type: functional, cell-based
Outline: (§1)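 Rat calvarial osteoblasts (pooled 1–2-day pups, collagenase/dispase digests) at 60–70% confluence treated 48 h. Whole-cell lysates immunoblotted with primary antibody overnight at 4 °C, then HRP secondary, with ECL detection. Densitometry gives fold change normalized to β-actin versus untreated cells. Mean ± SEM of three independent experiments.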

[2] = Induction of osteoblast differentiation in Sprague-Dawley rat calvarial osteoblasts assessed as alkaline phosphatase activity at 100 pM after 48 hrs using PNPP as substrate by spectrophotometric method relative to control; assay type: functional
Outline: (§2)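 Calvarial osteoblasts at 2 × 10³ cells/well. Treated 48 h with varied concentrations in differentiation medium (5% charcoal-treated FBS, 10 mM β-glycerophosphate, 50 µg·mL⁻¹ ascorbic acid). Total ALP read with PNPP substrate at 405 nm. Cell-free wells check for compound interference with substrate or absorbance.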

[3] = Induction of osteoblast differentiation in Sprague-Dawley rat calvarial osteoblasts assessed as alkaline phosphatase activity after 48 hrs using PNPP as substrate by spectrophotometric method; assay type: functional, cell-based; outline: as §2
[4] = Increase in OCN mRNA expression in Sprague-Dawley rat calvarial osteoblasts at 100 pM by RT-PCR method relative to control; assay type: functional, Calvarial osteoblast
Outline: (§3)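 Primary calvarial osteoblasts were lysed in TRIzol after treatment, and total RNA was extracted. Transcripts were quantified by real-time PCR using the comparative CT (ΔΔCT) method.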

[5] = Increase in BMP2 mRNA expression in Sprague-Dawley rat calvarial osteoblasts at 100 pM by RT-PCR method relative to control; assay type: functional, Calvarial osteoblast; outline: as §3
Calvarial osteoblast [6] = assay: Osteogenic activity in Sprague-Dawley rat calvarial osteoblasts assessed as mineralized nodule formation at 100 pM after 21 days by alizarin red-S staining based colorimetric method; assay type: functional
Outline: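 Osteoblasts at 10,000–15,000 cells/cm² in duplicate plates, 21 days in differentiation medium, medium changed every 48 h. Cells fixed in 4% PFA, stained with alizarin red-S (40 mM, pH 4.5, 30 min) and photographed. Stain extracted with 10% acetic acid, pH brought to 4.5 with ammonium hydroxide, read at 405 nm, normalized to cell number.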

[7] = Increase in Runx2 mRNA expression in Sprague-Dawley rat calvarial osteoblasts at 100 pM by RT-PCR method relative to control; assay type: functional, Calvarial osteoblast
Calvarial osteoblast [8] = assay: Increase in BMP2 protein expression in Sprague-Dawley rat calvarial osteoblasts at 100 pM after 48 hrs by Western blot analysis; assay type: functional, cell-based
Outline: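 Rat calvarial osteoblasts at 60-70% confluence were treated 48 h. Whole-cell lysates were blotted, blocked in 5% milk, and probed with primary antibody overnight at 4 °C, then with HRP secondary and ECL detection. Densitometry was normalized to β-actin; fold change versus untreated cells, three independent experiments, mean ± SEM.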

Calvarial osteoblast [9] = assay: Increase in OCN protein expression in Sprague-Dawley rat calvarial osteoblasts at 100 pM after 48 hrs by Western blot analysis; assay type: functional, cell-based; outline: as §1
Calvarial osteoblast [10] = assay: Cytotoxicity against Sprague-Dawley rat calvarial osteoblasts assessed as reduction in cell viability at 0.000001 to 1 uM after 48 hrs by MTT assay; assay type: cell-based
Outline: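 Osteoblasts came from pooled calvaria of 1-2-day-old Sprague-Dawley pups, isolated by sequential dispase/collagenase digestion. Cells were exposed to compound at 1 pM to 1 µM for 48 h, and viability was measured by MTT.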

Calvarial osteoblast [11] = assay: Induction of osteoblast differentiation in Sprague-Dawley rat calvarial osteoblasts assessed as alkaline phosphatase activity at 0.000001 to 1 uM after 48 hrs using PNPP as substrate by spectrophotometric method relative to control; assay type: functional, cell-based; outline: as §2
[12] = Rattus norvegicus, Sprague-Dawley, Calvarial osteoblast, 48 h, read-out: EC50

EC50 [3, 12]: 613 nM
Compound: CCOC(=O)c1cc2c([nH]c3ccccc32)c(C=O)n1
Activity (Calvarial osteoblast [1]): Active
Emax at 0.0001 µM [2]: 65%
fold change (FC) [4]: 1.8 - 4.6
fold change (FC) [5]: 1.8 - 4.6
Activity (Calvarial osteoblast [6]): 20%
fold change (FC) [7]: 1.8 - 4.6
Activity (Calvarial osteoblast [8]): Active
Activity (Calvarial osteoblast [9]): Active
Activity (Calvarial osteoblast [10]): Non-Toxic

EC50 ([3]; calvarial osteoblast): Not Active
Emax (Calvarial osteoblast [11]): inactive
Compound: CCOC(=O)c1cc2c([nH]c3ccccc32)c(C(NC(C)(C)C)c2nnnn2C(C)(C)C)n1 (configuration not stated)

EC50 ([3]; calvarial osteoblast): Not Active
Emax (Calvarial osteoblast [11]): inactive
Compound: CCOC(=O)c1cc2c([nH]c3ccccc32)c(C(c2nnnn2C(C)(C)C)N2CCOCC2)n1 (configuration not stated)

EC50 ([3]; calvarial osteoblast): Not Active
Emax (Calvarial osteoblast [11]): inactive
Compound: COC(=O)c1cc2c([nH]c3ccccc32)c(C(NCc2ccc(Cl)c(Cl)c2)c2nnnn2C(C)(C)C)n1 (configuration not stated)

EC50 ([3]; calvarial osteoblast): Not Active
Emax (Calvarial osteoblast [11]): inactive
Compound: CCOC(=O)c1cc2c([nH]c3ccccc32)c(C(c2nnnn2C(C)(C)C)N2CCN(C(=O)c3ccco3)CC2)n1 (configuration not stated)

EC50 ([3]; calvarial osteoblast): Not Active
Emax (Calvarial osteoblast [11]): inactive
Compound: CCOC(=O)c1cc2c([nH]c3ccccc32)c(C(c2nnnn2C(C)(C)C)N2CCN(c3ccc(F)cc3)CC2)n1 (configuration not stated)

EC50 [3, 12]: 468 nM
Compound: COC(=O)c1cc2c([nH]c3ccccc32)c(C(NCc2ccccc2)c2nnnn2C(C)(C)C)n1 (configuration not stated)
Emax at 0.0001 µM [2]: 29%
